Measurements: ChEMBL document CHEMBL2046318, “Synthesis and biological evaluation of novel flavonols as potential anti-prostate cancer agents” (Eur J Med Chem, 2012)

Key:
CWR22R [1] = test: Inhibition of prostate specific antigen expression in human 22Rv1 cells assessed as PSA protein level at 20 uM after 72 hrs by densitometry relative to untreated control; type: functional; parameters: scale not given: the % may be the effect or the level left
Method in brief: (§1)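 22rv1 cells were seeded at 2 × 10^5 per well, left to adhere overnight, then treated for 72 h at 10 or 20 µM. Cells were lysed in NP-40/deoxycholate/SDS buffer with protease and phosphatase inhibitors. 15 µg protein was run on SDS-PAGE and blotted, then probed with AR, PSA and actin antisera and an HRP secondary. Bands were quantified by densitometry as % of vehicle control, mean of 3–5 replicates with SD.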

CWR22R [2] = test: Inhibition of androgen receptor expression in human 22Rv1 cells assessed as AR protein level at 20 uM after 72 hrs by densitometry relative to untreated control; type: functional; parameters: scale not given: the % may be the effect or the level left; method in brief: as §1
CWR22R [3] = test: Antiproliferative activity against human 22Rv1 cells incubated up to 144 hrs by Coulter particle count and size analyzer; type: functional, cell-based; settings: 22Rv1, 144 h
Method in brief: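 22rv1 cells in RPMI 1640 with 10% FBS were seeded at 5 × 10^3 per well, left to adhere overnight, then exposed to agents in DMSO (final DMSO <0.1%) for up to 144 h. Cells were trypsinised and counted on a Coulter counter. Cell number as % of DMSO control was plotted against log concentration at 144 h, and the IC50 was taken from the straight-line fit. Mean of 3–6 experiments.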

CWR22R [4] = test: Inhibition of prostate specific antigen expression in human 22Rv1 cells assessed as PSA protein level at 10 uM after 72 hrs by densitometry relative to untreated control; type: functional; parameters: scale not given: the % may be the effect or the level left; method in brief: as §1
CWR22R [5] = test: Inhibition of androgen receptor expression in human 22Rv1 cells assessed as AR protein level at 10 uM after 72 hrs by densitometry relative to untreated control; type: functional; parameters: scale not given: the % may be the effect or the level left; method in brief: as §1
CWR22R [6] = test: Growth inhibition of human 22Rv1 cells at 0.1 uM incubated up to 144 hrs by Coulter particle count and size analyzer; type: functional; settings: 22Rv1, 144 h, read-out: GI
CWR22R [7] = test: Growth inhibition of human 22Rv1 cells at 50 uM incubated up to 144 hrs by Coulter particle count and size analyzer; type: functional; settings: 22Rv1, 144 h, read-out: GI
CWR22R [8] = test: Growth inhibition of human 22Rv1 cells at 0.01 uM incubated up to 144 hrs by Coulter particle count and size analyzer; type: functional; settings: 22Rv1, 144 h, read-out: GI

| SMILES | Activity (CWR22R [1]) [%] | Activity (CWR22R [2]) [%] | IC50 (CWR22R [3]) [µM] | Activity (CWR22R [4]) [%] | Activity (CWR22R [5]) [%] | inhibition of growth at 0.1 µM (CWR22R [6]) [%] | inhibition of growth at 50 µM (CWR22R [7]) [%] | inhibition of growth at 0.01 µM (CWR22R [8]) [%] |
| --- | --- | --- | --- | --- | --- | --- | --- | --- |
| COc1cc(-c2oc3ccccc3c(=O)c2O)cc(OC)c1OC | 23 | 62 | 3.1 | 21 | 96 |  |  |  |
| O=c1c(O)c(-c2cc(O)c(O)c(O)c2)oc2ccccc12 | 109 | 89 | 7.7 | 110 | 94 |  |  |  |
| COc1cc(-c2oc3ccccc3c(=O)c2OC)cc(OC)c1OC | 149 | 80 | 2.6 | 167 | 94 |  |  |  |
| COc1cc(OC)cc(-c2oc3ccccc3c(=O)c2O)c1 | 109 | 72 | 12.4 | 133 | 74 |  |  |  |
| COc1cc(-c2oc3ccc(F)cc3c(=O)c2O)cc(OC)c1OC | 5 | 75 | 3.3 | 14 | 91 |  |  |  |
| COc1cc(-c2oc3ccccc3c(=O)c2F)cc(OC)c1OC | 63 | 125 | > 40 | 63 | 110 | 46 | 48 | 18 |
| COc1cc(-c2oc3cc(F)ccc3c(=O)c2O)cc(OC)c1OC | 22 | 75 | 4 | 37 | 112 |  |  |  |
| O=c1c(O)c(-c2cc(O)c(O)c(O)c2)oc2cc(F)ccc12 | 106 | 94 | 11.6 | 111 | 100 |  |  |  |
| COc1cc(-c2oc3cc(F)cc(F)c3c(=O)c2O)cc(OC)c1OC | 68 | 103 | 5.9 | 95 | 100 |  |  |  |
| O=c1c(O)c(-c2cc(O)c(O)c(O)c2)oc2cc(F)cc(F)c12 | 132 | 90 | 6.3 | 134 | 118 |  |  |  |
| COc1ccc(-c2oc3cc(F)cc(F)c3c(=O)c2O)cc1OC | 88 | 94 | 7.4 | 78 | 110 |  |  |  |
| O=c1c(O)c(-c2ccc(O)c(O)c2)oc2cc(F)cc(F)c12 | 22 | 86 | 16.3 | 61 | 116 |  |  |  |
| COc1ccc(-c2oc3cc(F)cc(F)c3c(=O)c2O)cc1 | 66 | 111 | 15.8 | 85 | 115 |  |  |  |
| O=c1c(O)c(-c2ccc(O)cc2)oc2cc(F)cc(F)c12 | 33 | 96 | 28.7 | 77 | 136 |  |  |  |
| COc1ccc(-c2oc3cc(F)ccc3c(=O)c2O)cc1OC | 70 | 120 | > 40 | 78 | 129 |  |  |  |
| O=c1c(O)c(-c2ccc(O)c(O)c2)oc2cc(F)ccc12 | 18 | 59 | 9.2 | 21 | 108 |  |  |  |
| COc1ccc(-c2oc3cc(F)ccc3c(=O)c2O)cc1 | 62 | 104 | 7.1 | 70 | 112 |  |  |  |
| O=c1c(O)c(-c2ccc(O)cc2)oc2cc(F)ccc12 | 3 | 64 | 8.4 | 32 | 129 |  |  |  |
| COc1cccc(-c2oc3ccccc3c(=O)c2O)c1 | 13 | 23 | 5.3 | 27 | 64 |  |  |  |
| COc1ccc(-c2oc3ccccc3c(=O)c2O)cc1 | 115 | 61 | 30.5 | 127 | 71 |  |  |  |
| COc1ccc(-c2oc3ccccc3c(=O)c2O)cc1OC [3-HYDROXY-3',4'-DIMETHOXYFLAVONE] | 56 | 81 | 12.3 | 61 | 63 |  |  |  |
| O=c1c(O)c(-c2ccc(O)c(O)c2)oc2cc(O)ccc12 [FISETIN] | 44 | 101 | 25.9 | 51 | 109 |  |  |  |
| O=c1c(O)c(-c2ccccc2)oc2ccccc12 [FLAVONOL] | 80 | 92 | 14.9 | 124 | 100 |  |  |  |
| O=c1c(O)c(-c2ccc(O)cc2)oc2cc(O)cc(O)c12 [KAEMPFEROL] | 37 | 131 | > 40 | 33 | 128 |  |  |  |
| O=c1c(O)c(-c2cc(O)c(O)c(O)c2)oc2cc(O)cc(O)c12 [MYRICETIN] | 121 | 114 | 13.1 | 110 | 119 |  |  |  |
| O=c1c(O)c(-c2ccc(O)c(O)c2)oc2cc(O)cc(O)c12 [QUERCETIN] | 31 | 120 | 15.5 | 40 | 114 |  |  |  |
| O=c1c(O)c(-c2ccc(O)cc2)oc2cc(O)ccc12 [RESOKAEMPFEROL] | 39 | 125 | 30.2 | 47 | 141 |  |  |  |
| O=c1c(O)c(-c2cc(O)c(O)c(O)c2)oc2cc(O)ccc12 [ROBINETIN] | 111 | 102 | 7.1 | 69 | 84 |  |  |  |
